Experimental data reported in ChEMBL document CHEMBL4354826, “Structure-Based Discovery of SD-36 as a Potent, Selective, and Efficacious PROTAC Degrader of STAT3 Protein” (J Med Chem, 2019).
Active and inactive are the calls of the source. The rule behind the calls is not given here.

Tests used:
[1] = target: Protein cereblon/Signal transducer and activator of transcription 3 (Homo sapiens, UniProt P40763+Q96SW2); test: Protac activity at CRBN/STAT3 in human SUDHL1 cells assessed as degradation of STAT3 incubated for 16 hrs by Western blot analysis; type: cell-based
[2] = Antiproliferative activity against human MOLM16 cells assessed as reduction in cell viability incubated for 4 days by cell-titer glo luminescent assay; type: functional, cell-based; conditions: MOLM16, 96 h
Outline: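 Viability assay: cells incubated with serially diluted compounds for 4 days, viability read by CellTiter-Glo luminescence; IC50 from concentration–response.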

[3] = target: T1, Protein cereblon/Signal transducer and activator of transcription 2 (Homo sapiens) (UniProt Q96SW2+P52630); test: Protac activity at CRBN/STAT2 in human MOLM16 cells assessed as degradation of STAT2 at 0.01 to 10 uM incubated for 4 hrs by Western blot analysis; type: cell-based
Outline: (§1)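 Molm-16 cells treated 4 h with test compound at 0.01–10 μM, or control compounds at 10 μM. Lysates separated by SDS–PAGE, transferred to PVDF, blocked 1 h in 5% blocker/TBST, probed for each STAT protein, and detected by chemiluminescence.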

[4] = target: Protein cereblon/Signal transducer and activator of transcription 6 (Homo sapiens) (UniProt P42226+Q96SW2); test: Protac activity at CRBN/STAT6 in human MOLM16 cells assessed as degradation of STAT6 at 0.01 to 10 uM incubated for 4 hrs by Western blot analysis; type: cell-based; outline: as §1
[5] = target: T1, Protein cereblon/Signal transducer and activator of transcription 2 (Homo sapiens); test: Protac activity at CRBN/STAT2 in human SUDHL1 cells assessed as degradation of STAT2 at 0.01 to 10 uM incubated for 18 hrs by Western blot analysis; type: cell-based
Outline: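 SU-DHL-1 cells treated 18 h with test compound at 0.01–10 μM, or control compounds at 10 μM. Lysates separated by SDS–PAGE, transferred to PVDF, blocked 1 h in 5% blocker/TBST, probed for each STAT protein, and detected by chemiluminescence.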

Homo sapiens [6] = organism: Homo sapiens; test: Selectivity index, ratio of protac activity at CRBN/STAT4 in human SUDHL1 cells to protac activity at CRBN/STAT3 in human SUDHL1 cells; type: cell-based
Outline: (§2)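 SU-DHL-1 cells treated 18 h with compound at 0.01–10 μM, or controls at 10 μM. Immunoblotting used SDS–PAGE, PVDF transfer, 1 h block in 5% blocker/TBST, primary and secondary antibodies and chemiluminescence. Levels of other STAT family members compared with STAT3 to express degradation selectivity.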

Homo sapiens [7] = organism: Homo sapiens; test: Selectivity index, ratio of protac activity at CRBN/STAT5A in human SUDHL1 cells to protac activity at CRBN/STAT3 in human SUDHL1 cells; type: cell-based; outline: as §2
Mus musculus = test: In vivo degradation of STAT3 in SCID mouse xenografted with MOLM-16 cells at 50 mg/kg, iv measured upto 72 hrs by Western blot analysis relative to control; type: functional
Outline: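 SCID mice bearing subcutaneous Molm-16 tumors (3 × 10^6 cells in Matrigel; treated at ~150 mm3) given a single intravenous dose in 10% PEG400 + 90% PBS, or vehicle. Tumors harvested at time points. Lysates immunoblotted for total STAT3 and pSTAT3 Y705, compared with vehicle control.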

T1 sequence (P52630 whole entry, looked up): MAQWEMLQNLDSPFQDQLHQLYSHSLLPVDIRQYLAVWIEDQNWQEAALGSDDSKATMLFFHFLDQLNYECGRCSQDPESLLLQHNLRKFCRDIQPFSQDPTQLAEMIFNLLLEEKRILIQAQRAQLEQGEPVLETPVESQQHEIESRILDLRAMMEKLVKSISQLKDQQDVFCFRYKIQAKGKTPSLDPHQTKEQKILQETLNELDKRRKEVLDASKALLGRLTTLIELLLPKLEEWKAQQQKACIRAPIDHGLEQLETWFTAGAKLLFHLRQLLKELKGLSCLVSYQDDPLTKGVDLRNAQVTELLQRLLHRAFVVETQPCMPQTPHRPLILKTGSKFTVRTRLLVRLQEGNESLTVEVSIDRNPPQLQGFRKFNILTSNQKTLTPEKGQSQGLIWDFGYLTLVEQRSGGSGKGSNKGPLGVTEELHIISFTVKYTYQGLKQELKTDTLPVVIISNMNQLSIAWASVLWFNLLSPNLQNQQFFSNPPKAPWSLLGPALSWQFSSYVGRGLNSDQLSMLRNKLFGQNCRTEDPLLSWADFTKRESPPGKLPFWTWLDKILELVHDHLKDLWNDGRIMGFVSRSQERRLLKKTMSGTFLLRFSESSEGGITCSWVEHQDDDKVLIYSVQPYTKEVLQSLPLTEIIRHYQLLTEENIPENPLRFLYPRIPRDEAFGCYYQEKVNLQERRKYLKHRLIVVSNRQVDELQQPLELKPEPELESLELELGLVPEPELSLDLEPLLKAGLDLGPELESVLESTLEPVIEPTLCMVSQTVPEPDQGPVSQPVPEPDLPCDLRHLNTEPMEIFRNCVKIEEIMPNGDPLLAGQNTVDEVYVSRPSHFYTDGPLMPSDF
T1 sequence (Q96SW2 whole entry, looked up): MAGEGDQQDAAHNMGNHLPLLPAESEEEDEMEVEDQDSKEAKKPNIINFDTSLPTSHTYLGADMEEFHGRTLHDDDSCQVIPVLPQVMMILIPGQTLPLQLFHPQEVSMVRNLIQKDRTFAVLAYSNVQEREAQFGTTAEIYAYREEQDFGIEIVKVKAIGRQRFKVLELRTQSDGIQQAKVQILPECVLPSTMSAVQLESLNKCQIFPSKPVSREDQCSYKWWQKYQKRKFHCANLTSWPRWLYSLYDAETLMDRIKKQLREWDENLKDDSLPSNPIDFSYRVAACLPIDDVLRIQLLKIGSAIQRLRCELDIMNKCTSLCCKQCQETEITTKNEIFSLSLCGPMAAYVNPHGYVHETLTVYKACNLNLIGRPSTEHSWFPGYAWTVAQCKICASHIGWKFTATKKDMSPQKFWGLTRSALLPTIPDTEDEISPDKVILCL
Protein cereblon/Signal transducer and activator of transcription 3, sequence (P40763 whole entry): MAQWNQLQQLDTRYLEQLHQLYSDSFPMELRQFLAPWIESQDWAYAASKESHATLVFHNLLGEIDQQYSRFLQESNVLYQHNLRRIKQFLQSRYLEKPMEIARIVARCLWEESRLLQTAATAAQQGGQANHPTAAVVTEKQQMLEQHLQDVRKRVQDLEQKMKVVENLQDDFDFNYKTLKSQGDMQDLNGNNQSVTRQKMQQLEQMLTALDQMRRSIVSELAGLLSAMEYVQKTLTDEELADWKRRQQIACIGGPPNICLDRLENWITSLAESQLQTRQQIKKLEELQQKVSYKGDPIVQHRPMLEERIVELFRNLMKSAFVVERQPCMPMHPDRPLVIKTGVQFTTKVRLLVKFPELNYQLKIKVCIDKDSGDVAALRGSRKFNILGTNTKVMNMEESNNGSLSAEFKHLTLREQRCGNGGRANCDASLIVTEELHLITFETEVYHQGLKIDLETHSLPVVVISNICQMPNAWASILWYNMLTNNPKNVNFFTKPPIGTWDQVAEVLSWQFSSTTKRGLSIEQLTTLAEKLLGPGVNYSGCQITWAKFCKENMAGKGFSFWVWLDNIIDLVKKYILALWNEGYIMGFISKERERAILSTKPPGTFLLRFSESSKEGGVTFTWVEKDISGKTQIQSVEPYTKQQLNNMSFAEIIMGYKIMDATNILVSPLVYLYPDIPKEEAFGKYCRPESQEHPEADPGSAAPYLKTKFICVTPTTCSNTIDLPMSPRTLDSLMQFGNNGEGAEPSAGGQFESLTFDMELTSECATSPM
Protein cereblon/Signal transducer and activator of transcription 3, sequence (Q96SW2 whole entry): as the sequence (Q96SW2 whole entry, looked up) above
Protein cereblon/Signal transducer and activator of transcription 6 (Homo sapiens), sequence (P42226 2-847 limits assumed): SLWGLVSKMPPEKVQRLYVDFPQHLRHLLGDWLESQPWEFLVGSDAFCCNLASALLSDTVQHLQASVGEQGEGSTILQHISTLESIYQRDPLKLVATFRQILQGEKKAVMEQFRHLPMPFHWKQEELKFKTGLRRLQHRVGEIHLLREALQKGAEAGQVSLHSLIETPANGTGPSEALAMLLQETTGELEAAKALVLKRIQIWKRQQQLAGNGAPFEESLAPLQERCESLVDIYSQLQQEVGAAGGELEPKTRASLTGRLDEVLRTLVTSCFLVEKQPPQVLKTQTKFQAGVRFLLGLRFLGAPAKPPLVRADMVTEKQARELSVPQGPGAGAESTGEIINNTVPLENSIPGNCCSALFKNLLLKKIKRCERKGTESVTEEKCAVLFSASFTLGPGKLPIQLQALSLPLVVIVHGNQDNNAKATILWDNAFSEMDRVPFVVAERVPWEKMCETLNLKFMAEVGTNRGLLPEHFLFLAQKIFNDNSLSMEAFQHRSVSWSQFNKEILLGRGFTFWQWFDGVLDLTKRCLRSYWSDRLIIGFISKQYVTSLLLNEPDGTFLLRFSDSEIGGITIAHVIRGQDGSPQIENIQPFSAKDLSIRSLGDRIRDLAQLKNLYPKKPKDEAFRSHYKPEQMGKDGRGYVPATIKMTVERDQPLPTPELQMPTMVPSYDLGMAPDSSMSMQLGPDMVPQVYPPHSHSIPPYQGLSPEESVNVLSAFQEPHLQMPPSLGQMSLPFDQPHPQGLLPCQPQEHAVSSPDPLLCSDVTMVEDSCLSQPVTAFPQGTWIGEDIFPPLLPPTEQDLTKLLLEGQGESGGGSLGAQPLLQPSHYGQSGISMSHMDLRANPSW
Protein cereblon/Signal transducer and activator of transcription 6 (Homo sapiens), sequence (Q96SW2 whole entry partner): as the sequence (Q96SW2 whole entry, looked up) above

Q: What does the source list for `NC(=O)CC[C@H](NC(=O)[C@@H]1CC[C@@H]2CCN(C(=O)CCCCCC#Cc3cccc4c3CN(C3CCC(=O)NC3=O)C4=O)C[C@H](NC(=O)c3cc4cc(C(F)(F)P(=O)(O)O)ccc4[nH]3)C(=O)N21)C(=O)NC(c1ccccc1)c1ccccc1` (stereo partly drawn)?
A: DC50 [1]: 28 nM; IC50 [2]: 13 nM; Activity [3]: inactive; Activity [4]: inactive; Activity [5]: inactive; Ratio (Homo sapiens [6]): > 100; Ratio (Homo sapiens [7]): > 100; Activity (Mus musculus): >95%
